Measured values as given in ChEMBL document CHEMBL4602727, “Lead Optimization of Second-Generation Acridones as Broad-Spectrum Antimalarials” (J Med Chem, 2020).

Legend:
Type in all cases: ADME, organism-based
[1] = AUC (0 to last) in ICR mouse liver at 80 mg/kg, po administered as single dose; set-up: dose 80 mg/kg, time 0 - last, route oral
[2] = AUC (0 to infinity) in ICR mouse liver at 80 mg/kg, po administered as single dose; set-up: dose 80 mg/kg, route oral, time infinity
[3] = Ratio of AUC (0 to infinity) in ICR mouse liver to plasma at 80 mg/kg, po administered as single dose; settings: liver and plasma, read-out: Ratio AUC
[4] = Apparent volume of distribution in ICR mouse plasma at 80 mg/kg, po administered as single dose; settings: read-out: Vz/F
How it was run: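 Male ICR mice, 7 weeks old, 23–28 g, received a single intragastric 80 mg/kg dose in DD water (100 μL/20 g). […] Cmax and Tmax came from the concentration–time curves; t1/2 = ln2/kel; AUC by linear trapezoidal rule extrapolated to infinity; MRT = AUMC/AUC.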

Structure (SMILES): O=c1c2ccc(OCc3ccc(OC(F)(F)F)cc3)cc2[nH]c2cc(F)cc(F)c12
- AUC(0-t) [1]: 20400 ng·h/mL

Structure (SMILES): O=c1c2ccc(OCc3cccc(OC(F)(F)F)c3)cc2[nH]c2cc(F)cc(F)c12
- AUC(0-inf) [2]: 19300 ng·h/mL

Structure (SMILES): O=c1c2ccc(OCc3cccc(C(F)(F)F)c3)cc2[nH]c2cc(F)cc(F)c12
- AUC(0-t) [1]: 11500 ng·h/mL

Structure (SMILES): O=c1c2ccc(Oc3ccc(OC(F)(F)F)cc3)cc2[nH]c2cc(Cl)cc(F)c12
- Kp [3]: 112

Structure (SMILES): O=c1c2cc(OCc3ccc(OC(F)(F)F)cc3)ccc2[nH]c2cc(F)cc(F)c12
- Vd/F [4]: 290 L/kg
